Assay results published in ChEMBL document CHEMBL5696442, “Discovery of type II inhibitors of TGFβ-activated kinase 1 (TAK1) and mitogen-activated protein kinase kinase kinase kinase 2 (MAP4K2)” (J Med Chem, 2015).
The source made the active and inactive calls. The calls are words filed in the database; no cut-off is given here.

Assays:
[1] = molecular target: T1, Dual specificity mitogen-activated protein kinase kinase 3 (Homo sapiens) (UniProt P46734); test: Inhibition of MAP2K3 ACT labeling site in human Huh-7 cell lysate at 1 uM by KiNativ Profiling analysis relative to control; type: subcellular
T1 sequence (whole entry): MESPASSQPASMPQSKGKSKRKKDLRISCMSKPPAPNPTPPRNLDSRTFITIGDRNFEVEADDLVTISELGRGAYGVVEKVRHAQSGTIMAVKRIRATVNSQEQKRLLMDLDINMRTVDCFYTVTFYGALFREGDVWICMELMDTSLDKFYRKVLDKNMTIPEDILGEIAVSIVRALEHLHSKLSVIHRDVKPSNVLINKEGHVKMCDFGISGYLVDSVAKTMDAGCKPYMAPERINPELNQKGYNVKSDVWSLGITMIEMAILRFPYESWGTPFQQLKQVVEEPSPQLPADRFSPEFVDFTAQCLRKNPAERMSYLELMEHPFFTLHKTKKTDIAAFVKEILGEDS

[2] = molecular target: T2, Phosphatidylinositol 5-phosphate 4-kinase type-2 gamma (Homo sapiens) (UniProt Q8TBX8); test: Inhibition of PIP4K2C ATP labeling site harbouring TLVIKEVSSEDIADMHSNLSNYHQYIVK in human Huh-7 cells at 1 uM by KiNativ Profiling analysis relative to control; type: cell-based
T2 sequence (whole entry): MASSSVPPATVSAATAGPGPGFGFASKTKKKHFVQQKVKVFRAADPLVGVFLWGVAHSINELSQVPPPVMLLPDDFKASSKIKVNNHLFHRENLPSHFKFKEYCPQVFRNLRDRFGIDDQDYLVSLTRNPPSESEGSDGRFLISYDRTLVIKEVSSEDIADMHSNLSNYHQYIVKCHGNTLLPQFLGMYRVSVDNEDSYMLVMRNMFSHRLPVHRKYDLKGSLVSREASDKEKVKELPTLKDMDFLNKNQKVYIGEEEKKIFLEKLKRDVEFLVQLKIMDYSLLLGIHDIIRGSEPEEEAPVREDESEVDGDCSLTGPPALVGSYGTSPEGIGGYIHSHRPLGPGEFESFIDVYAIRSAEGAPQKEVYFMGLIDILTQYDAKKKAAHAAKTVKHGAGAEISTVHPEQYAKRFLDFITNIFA

[3] = molecular target: Tyrosine-protein kinase Srms (Homo sapiens) (UniProt Q9H3Y6); test: Inhibition of SRMS (unknown origin) at 10 uM by Ambit Kinomescan binding assay relative to control; values are per cent of control
Tyrosine-protein kinase Srms (Homo sapiens), sequence (Q9H3Y6 whole entry): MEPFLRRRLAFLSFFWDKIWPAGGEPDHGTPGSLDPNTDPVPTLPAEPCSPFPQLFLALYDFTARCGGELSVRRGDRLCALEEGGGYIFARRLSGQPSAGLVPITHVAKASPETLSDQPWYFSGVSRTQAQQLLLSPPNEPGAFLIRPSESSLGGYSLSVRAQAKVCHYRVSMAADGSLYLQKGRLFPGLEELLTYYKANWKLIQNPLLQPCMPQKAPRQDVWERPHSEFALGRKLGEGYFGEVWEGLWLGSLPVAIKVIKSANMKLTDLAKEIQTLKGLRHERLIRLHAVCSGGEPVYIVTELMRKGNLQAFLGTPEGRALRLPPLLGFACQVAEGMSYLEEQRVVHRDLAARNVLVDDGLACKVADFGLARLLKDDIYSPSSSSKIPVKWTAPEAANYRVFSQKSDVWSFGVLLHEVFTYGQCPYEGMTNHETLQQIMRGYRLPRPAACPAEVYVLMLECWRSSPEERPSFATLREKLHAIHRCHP

[4] = Inhibition of Wnk1/2/3 K2 labeling site in human Huh-7 cells at 10 uM by KiNativ Profiling analysis relative to control; settings: condition cancer
[5] = molecular target: Casein kinase I isoform delta (Homo sapiens) (UniProt P48730); test: Inhibition of CK1 delta K2 labeling site in human Huh-7 cells at 10 uM by KiNativ Profiling analysis relative to control; type: cell-based
Casein kinase I isoform delta (Homo sapiens), sequence (P48730 whole entry, looked up, canonical isoform): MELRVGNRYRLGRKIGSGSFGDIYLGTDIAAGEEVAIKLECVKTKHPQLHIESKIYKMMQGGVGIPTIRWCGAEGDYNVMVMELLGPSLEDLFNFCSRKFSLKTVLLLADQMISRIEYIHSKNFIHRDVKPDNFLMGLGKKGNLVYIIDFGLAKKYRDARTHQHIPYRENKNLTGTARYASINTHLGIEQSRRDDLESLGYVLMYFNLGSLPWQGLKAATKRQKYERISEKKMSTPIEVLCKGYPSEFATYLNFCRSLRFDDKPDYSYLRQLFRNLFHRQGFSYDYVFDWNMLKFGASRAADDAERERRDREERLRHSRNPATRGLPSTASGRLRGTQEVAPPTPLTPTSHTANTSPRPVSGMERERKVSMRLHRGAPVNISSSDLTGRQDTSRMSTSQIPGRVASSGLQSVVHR

[6] = molecular target: T3, Eukaryotic translation initiation factor 2-alpha kinase 3 (Homo sapiens) (UniProt Q9NZJ5); test: Inhibition of PEK K2 labeling site in human Huh-7 cells at 1 uM by KiNativ Profiling analysis relative to control; type: cell-based
T3 sequence (whole entry): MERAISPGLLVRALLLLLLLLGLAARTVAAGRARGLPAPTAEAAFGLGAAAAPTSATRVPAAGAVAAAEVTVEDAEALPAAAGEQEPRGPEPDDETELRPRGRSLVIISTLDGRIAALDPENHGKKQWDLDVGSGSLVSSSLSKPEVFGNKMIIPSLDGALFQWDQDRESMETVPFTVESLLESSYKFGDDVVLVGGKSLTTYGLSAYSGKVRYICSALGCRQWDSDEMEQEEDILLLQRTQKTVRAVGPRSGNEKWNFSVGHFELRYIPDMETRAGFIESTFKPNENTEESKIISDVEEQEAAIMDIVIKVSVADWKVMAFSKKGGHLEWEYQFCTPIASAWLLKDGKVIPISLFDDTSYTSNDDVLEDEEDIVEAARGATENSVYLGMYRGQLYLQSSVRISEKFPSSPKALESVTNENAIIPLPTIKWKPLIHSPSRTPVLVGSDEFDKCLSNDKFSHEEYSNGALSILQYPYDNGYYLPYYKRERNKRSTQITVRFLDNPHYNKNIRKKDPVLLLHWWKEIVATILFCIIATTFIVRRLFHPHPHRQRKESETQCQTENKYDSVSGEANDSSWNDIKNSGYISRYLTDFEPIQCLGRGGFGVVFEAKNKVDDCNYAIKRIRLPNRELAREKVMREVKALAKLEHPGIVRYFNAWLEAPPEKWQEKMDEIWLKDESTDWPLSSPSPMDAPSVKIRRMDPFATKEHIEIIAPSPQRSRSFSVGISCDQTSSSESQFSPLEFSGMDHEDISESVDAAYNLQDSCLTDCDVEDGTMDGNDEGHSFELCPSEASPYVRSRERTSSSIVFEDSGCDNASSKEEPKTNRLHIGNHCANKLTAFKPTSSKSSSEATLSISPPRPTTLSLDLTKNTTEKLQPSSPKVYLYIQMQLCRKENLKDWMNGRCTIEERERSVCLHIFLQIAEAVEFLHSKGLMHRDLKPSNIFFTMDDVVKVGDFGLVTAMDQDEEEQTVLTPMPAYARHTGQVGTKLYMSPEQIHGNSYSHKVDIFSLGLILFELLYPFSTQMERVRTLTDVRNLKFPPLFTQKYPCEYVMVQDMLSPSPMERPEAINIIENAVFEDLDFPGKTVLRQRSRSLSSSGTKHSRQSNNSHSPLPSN

[7] = molecular target: Testis-specific serine/threonine-protein kinase 1 (Homo sapiens) (UniProt Q9BXA7); test: Inhibition of TSSK1B (unknown origin) at 10 uM by Ambit Kinomescan binding assay
Testis-specific serine/threonine-protein kinase 1 (Homo sapiens), sequence (Q9BXA7 whole entry): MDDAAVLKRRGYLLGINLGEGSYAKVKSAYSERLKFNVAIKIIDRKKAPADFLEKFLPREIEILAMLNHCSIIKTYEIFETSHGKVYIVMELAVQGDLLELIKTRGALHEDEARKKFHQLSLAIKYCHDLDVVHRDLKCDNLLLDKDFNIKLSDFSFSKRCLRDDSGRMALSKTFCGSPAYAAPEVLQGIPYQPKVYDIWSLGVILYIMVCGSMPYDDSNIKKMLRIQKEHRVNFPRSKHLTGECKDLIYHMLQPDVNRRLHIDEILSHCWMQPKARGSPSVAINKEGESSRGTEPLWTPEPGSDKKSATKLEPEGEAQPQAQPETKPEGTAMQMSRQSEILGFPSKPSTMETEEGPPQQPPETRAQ

[8] = molecular target: Mitogen-activated protein kinase kinase kinase 9 (Homo sapiens) (UniProt P80192); test: Inhibition of MLK1 (unknown origin) at 10 uM by Ambit Kinomescan binding assay
Mitogen-activated protein kinase kinase kinase 9 (Homo sapiens), sequence (P80192 whole entry, looked up): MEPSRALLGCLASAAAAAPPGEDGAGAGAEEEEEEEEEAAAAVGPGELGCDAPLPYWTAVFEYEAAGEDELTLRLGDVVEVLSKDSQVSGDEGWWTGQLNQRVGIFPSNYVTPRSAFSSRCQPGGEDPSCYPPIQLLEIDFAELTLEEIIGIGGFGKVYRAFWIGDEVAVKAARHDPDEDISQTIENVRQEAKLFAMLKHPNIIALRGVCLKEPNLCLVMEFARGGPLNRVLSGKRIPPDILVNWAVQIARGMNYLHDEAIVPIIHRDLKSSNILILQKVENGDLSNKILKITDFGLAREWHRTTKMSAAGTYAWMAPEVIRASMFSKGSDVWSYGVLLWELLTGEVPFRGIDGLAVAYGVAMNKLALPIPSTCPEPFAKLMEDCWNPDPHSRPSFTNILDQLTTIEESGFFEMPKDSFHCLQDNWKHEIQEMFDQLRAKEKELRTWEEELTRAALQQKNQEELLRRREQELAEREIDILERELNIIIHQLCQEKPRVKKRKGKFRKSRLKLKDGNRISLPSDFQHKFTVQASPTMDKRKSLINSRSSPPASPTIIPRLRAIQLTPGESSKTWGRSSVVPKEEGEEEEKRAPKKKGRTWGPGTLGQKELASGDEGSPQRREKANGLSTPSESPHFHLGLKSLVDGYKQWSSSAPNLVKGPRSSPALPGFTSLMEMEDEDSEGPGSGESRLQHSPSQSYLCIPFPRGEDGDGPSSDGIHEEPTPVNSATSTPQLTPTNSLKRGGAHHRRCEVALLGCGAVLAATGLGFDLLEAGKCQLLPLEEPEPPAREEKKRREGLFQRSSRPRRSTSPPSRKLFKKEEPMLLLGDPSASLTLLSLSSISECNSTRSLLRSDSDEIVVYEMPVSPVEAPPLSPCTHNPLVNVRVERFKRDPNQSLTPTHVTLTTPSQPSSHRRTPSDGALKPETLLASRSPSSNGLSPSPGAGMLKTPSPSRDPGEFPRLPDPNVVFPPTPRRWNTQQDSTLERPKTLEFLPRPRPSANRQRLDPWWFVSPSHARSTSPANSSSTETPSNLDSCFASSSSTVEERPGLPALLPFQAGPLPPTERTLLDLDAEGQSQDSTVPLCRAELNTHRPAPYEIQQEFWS

[9] = molecular target: T2, Phosphatidylinositol 5-phosphate 4-kinase type-2 gamma (Homo sapiens); test: Inhibition of PIP4K2C ATP labeling site harbouring TLVIKEVSSEDIADMHSNLSNYHQYIVK in human A-375 cells at 0.05 uM by KiNativ Profiling analysis relative to control; type: cell-based
[10] = molecular target: cAMP-dependent protein kinase catalytic subunit alpha (Homo sapiens) (UniProt P17612); test: Inhibition of PKAC alpha (unknown origin) at 1 uM by Ambit Kinomescan binding assay relative to control
Outline: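 In vitro ATP-site competition binding assay against a panel of over 420 kinases (KinomeScan), with compound tested at 10 or 1 μM.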

[11] = molecular target: Serine/threonine-protein kinase 38 (Homo sapiens) (UniProt Q15208); test: Inhibition of NDR1 Lys1 labeling site in human A-375 cells at 0.5 uM by KiNativ Profiling analysis relative to control; type: cell-based
Serine/threonine-protein kinase 38 (Homo sapiens), sequence (Q15208 2-465 limits assumed): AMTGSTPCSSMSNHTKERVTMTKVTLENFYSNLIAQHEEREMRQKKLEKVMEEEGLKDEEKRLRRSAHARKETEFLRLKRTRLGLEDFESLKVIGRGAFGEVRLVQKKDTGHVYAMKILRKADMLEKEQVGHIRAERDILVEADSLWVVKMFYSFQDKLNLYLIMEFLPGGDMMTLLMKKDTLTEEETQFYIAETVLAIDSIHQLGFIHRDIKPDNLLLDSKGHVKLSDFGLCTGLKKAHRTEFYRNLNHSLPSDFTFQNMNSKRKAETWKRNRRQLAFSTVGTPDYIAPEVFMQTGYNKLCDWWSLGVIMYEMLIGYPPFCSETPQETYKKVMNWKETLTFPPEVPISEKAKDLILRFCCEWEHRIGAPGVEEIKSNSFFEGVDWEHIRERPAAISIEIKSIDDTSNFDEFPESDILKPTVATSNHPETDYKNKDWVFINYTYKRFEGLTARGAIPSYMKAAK

[12] = molecular target: Casein kinase I isoform gamma-3 (Homo sapiens) (UniProt Q9Y6M4); test: Inhibition of CSNK1G3 (unknown origin) at 1 uM by Ambit Kinomescan binding assay relative to control
Casein kinase I isoform gamma-3 (Homo sapiens), sequence (Q9Y6M4 whole entry, looked up, canonical isoform): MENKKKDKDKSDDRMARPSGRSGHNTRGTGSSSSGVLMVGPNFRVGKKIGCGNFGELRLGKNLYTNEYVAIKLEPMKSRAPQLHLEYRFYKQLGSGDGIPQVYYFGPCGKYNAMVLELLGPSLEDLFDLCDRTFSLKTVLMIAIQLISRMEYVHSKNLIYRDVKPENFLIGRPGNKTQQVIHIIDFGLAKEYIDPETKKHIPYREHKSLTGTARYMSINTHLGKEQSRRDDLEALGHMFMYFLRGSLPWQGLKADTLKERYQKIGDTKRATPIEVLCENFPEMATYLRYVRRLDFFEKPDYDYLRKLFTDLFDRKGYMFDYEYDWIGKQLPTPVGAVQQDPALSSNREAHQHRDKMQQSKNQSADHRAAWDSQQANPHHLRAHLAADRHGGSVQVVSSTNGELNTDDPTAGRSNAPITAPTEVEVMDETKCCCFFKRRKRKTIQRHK

[13] = molecular target: Tyrosine-protein kinase BTK (Homo sapiens) (UniProt Q06187); test: Inhibition of BTK (unknown origin) at 1 uM by Ambit Kinomescan binding assay relative to control
Tyrosine-protein kinase BTK (Homo sapiens), sequence (Q06187 whole entry): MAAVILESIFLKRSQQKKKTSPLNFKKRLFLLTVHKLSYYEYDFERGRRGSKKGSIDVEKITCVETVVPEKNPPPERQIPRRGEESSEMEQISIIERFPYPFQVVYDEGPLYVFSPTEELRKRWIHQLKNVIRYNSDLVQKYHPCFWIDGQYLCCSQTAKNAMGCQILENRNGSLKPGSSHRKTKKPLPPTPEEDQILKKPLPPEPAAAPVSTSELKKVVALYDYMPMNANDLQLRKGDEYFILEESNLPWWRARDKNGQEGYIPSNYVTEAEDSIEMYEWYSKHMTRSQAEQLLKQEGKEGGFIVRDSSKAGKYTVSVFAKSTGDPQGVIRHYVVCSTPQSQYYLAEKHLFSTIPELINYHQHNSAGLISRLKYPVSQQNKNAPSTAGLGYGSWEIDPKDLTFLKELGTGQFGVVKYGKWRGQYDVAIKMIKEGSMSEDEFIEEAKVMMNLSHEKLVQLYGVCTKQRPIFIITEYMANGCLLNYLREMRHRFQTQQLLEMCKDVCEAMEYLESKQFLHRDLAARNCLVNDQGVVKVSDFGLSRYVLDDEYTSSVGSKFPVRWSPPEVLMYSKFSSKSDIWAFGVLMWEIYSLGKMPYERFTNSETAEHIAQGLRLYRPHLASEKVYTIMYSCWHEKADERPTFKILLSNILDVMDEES

CNc1cc(Oc2cc(C(=O)Nc3cc(N4CCN(C)CC4)cc(C(F)(F)F)c3)ccc2C)ncn1
inhibition [1]: 0.6%
inhibition [2]: 12.8%

CCN1CCN(Cc2ccc(NC(=O)c3ccc(C)c(Oc4ccnc5[nH]ccc45)c3)cc2C(F)(F)F)CC1
residual activity [3]: 4.6%
inhibition at 10 µM [4]: 7.8%
inhibition [5]: 7.8%
inhibition [6]: inactive
inhibition [7]: inactive
inhibition [8]: inactive
inhibition [9]: -1.1%

CCN1CCN(Cc2ccc(NC(=O)c3ccc(C)c(/C=C/c4cnc5[nH]ccc5c4OC)c3)cc2C(F)(F)F)CC1
inhibition [10]: 84%
inhibition [11]: -0.8%
inhibition [12]: 71%
inhibition [13]: 10%
